Here are results for seven molecules from ChEMBL document CHEMBL1765082, “Aminothiazolomorphinans with mixed κ and μ opioid activity” (J Med Chem, 2011).

The term IC50 denotes the point on the concentration scale where inhibition reaches its midpoint. A low value points to greater potency in that assay. In general, Ki refers to a dissociation constant, usually derived from enzyme kinetics or from competition with a known ligand. As a reminder, the EC50 is the midpoint of the concentration-response curve. For orientation: Emax means the maximal effect, on the per cent scale that the assay sets.

The structures appear in SMILES notation. Activity calls are given as the source filed them. No cut-off for these calls is given here.

T2 sequence (P41145 whole entry): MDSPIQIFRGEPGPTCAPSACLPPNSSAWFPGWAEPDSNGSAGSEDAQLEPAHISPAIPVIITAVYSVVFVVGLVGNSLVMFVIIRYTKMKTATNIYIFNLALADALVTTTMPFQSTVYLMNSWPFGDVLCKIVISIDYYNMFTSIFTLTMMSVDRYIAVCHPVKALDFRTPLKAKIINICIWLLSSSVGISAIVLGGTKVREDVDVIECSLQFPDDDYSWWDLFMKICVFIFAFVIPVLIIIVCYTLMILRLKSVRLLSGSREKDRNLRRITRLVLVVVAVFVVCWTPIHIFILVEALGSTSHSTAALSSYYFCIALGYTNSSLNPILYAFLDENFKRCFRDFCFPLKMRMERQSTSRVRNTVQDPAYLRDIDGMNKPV
Delta-type opioid receptor, sequence (P41143 whole entry): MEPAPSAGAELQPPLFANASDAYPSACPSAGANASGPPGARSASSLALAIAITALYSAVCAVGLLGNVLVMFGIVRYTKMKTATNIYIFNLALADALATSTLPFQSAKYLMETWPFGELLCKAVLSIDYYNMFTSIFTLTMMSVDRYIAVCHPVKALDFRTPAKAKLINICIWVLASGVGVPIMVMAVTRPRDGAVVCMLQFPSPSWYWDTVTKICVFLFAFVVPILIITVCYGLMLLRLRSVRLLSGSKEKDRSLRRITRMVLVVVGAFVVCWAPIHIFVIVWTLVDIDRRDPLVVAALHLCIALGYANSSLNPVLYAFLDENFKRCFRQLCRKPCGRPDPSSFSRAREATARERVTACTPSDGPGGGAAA

The first experiment deals with T1, Mu-type opioid receptor (Homo sapiens, UniProt P35372).
T1 sequence (P35372 whole entry): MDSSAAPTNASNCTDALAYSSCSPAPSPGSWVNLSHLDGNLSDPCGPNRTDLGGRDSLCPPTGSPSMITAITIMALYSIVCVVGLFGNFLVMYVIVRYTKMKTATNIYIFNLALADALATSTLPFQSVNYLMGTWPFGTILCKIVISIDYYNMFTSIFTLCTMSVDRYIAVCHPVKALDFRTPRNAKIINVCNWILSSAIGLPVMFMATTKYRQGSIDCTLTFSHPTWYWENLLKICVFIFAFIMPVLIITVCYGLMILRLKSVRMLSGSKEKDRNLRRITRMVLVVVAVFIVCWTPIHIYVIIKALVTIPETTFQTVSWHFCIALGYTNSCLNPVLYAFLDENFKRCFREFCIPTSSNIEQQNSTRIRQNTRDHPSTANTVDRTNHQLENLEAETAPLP
Conditions: not given
Regarding `Nc1nc2cc3c(cc2s1)C[C@@H]1[C@@H]2CCCC[C@]32CCN1CC1CCC1`, the IC50 was 85 nM.

The next experiment addresses T1, Mu-type opioid receptor. The note with it: cho.
Regarding `CCNc1nc2cc3c(cc2s1)C[C@@H]1[C@@H]2CCCC[C@]32CCN1CCCF`, the IC50 entry was “Not Active”.

Regarding `CNc1nc2cc3c(cc2s1)C[C@@H]1[C@@H]2CCCC[C@]32CCN1CC1CC1`, the IC50 result was “Not Active”.

As for `Nc1nc2cc3c(cc2s1)C[C@@H]1[C@@H]2CCCC[C@]32CCN1CC1CC1`, the IC50 result is listed as “Not Active”.

In the case of `Nc1nc2cc3c(cc2s1)C[C@@H]1[C@@H]2CCCC[C@]32CCN1C[C@@H]1CCCO1`, the IC50 result was “Not Active”.

Consider `CNc1nc2cc3c(cc2s1)C[C@@H]1[C@@H]2CCCC[C@]32CCN1CCCF`, for which the IC50 result is “Not Active”.

For `CCNc1nc2cc3c(cc2s1)C[C@@H]1[C@@H]2CCCC[C@]32CCN1CC1CC1`, the IC50 entry was “Not Active”.

A further experiment addresses T2, Kappa-type opioid receptor (Homo sapiens, UniProt P41145). In words: Displacement of [3H]U69593 from human kappa opioid receptor expressed in CHO cells after 60 mins by scintillation counting. It counts as cell-based.
Conditions: not given
Turning to `CCNc1nc2cc3c(cc2s1)C[C@@H]1[C@@H]2CCCC[C@]32CCN1CCCF`, affinity was put at a Ki of 0.94 nM.

`CNc1nc2cc3c(cc2s1)C[C@@H]1[C@@H]2CCCC[C@]32CCN1CC1CC1` came in with a Ki of 0.066 nM.

Molecule `Nc1nc2cc3c(cc2s1)C[C@@H]1[C@@H]2CCCC[C@]32CCN1C[C@@H]1CCCO1` gave a Ki of 0.83 nM. This Ki is about 13-fold higher than that of the molecule before.

Consider `CNc1nc2cc3c(cc2s1)C[C@@H]1[C@@H]2CCCC[C@]32CCN1CCCF`, for which the Ki stood at 0.71 nM.

As for `CCNc1nc2cc3c(cc2s1)C[C@@H]1[C@@H]2CCCC[C@]32CCN1CC1CC1`, the affinity corresponds to a Ki of 0.151 nM.

Another experiment addresses T2, Kappa-type opioid receptor. In words: Antagonist activity at human kappa opioid receptor expressed in CHO cells assessed as […] in U50488-induced [35S]GTPgammaS binding by scintillation counting.
Conditions: not given
It counts as functional, cell-based. On the technique in general: GTPγS resists hydrolysis and so accumulates on activated G proteins.
Consider `CCNc1nc2cc3c(cc2s1)C[C@@H]1[C@@H]2CCCC[C@]32CCN1CCCF`, for which the result was inactive.

Regarding `CNc1nc2cc3c(cc2s1)C[C@@H]1[C@@H]2CCCC[C@]32CCN1CC1CC1`, the outcome was inactive.

For `Nc1nc2cc3c(cc2s1)C[C@@H]1[C@@H]2CCCC[C@]32CCN1CC1CC1`, the result was inactive.

With `Nc1nc2cc3c(cc2s1)C[C@@H]1[C@@H]2CCCC[C@]32CCN1C[C@@H]1CCCO1`, the outcome was inactive.

Take `CNc1nc2cc3c(cc2s1)C[C@@H]1[C@@H]2CCCC[C@]32CCN1CCCF`: the outcome was inactive.

For the molecule `Nc1nc2cc3c(cc2s1)C[C@@H]1[C@@H]2CCCC[C@]32CCN1CC1CCC1`, the outcome was inactive.

With `CCNc1nc2cc3c(cc2s1)C[C@@H]1[C@@H]2CCCC[C@]32CCN1CC1CC1`, the result was inactive.

Another experiment concerns the target T1, Mu-type opioid receptor. Nature of the experiment: Agonist activity at human mu opioid receptor expressed in CHO cells assessed as [35S]GTPgammaS binding by scintillation counting. It counts as functional, cell-based.
Conditions: not given
`CCNc1nc2cc3c(cc2s1)C[C@@H]1[C@@H]2CCCC[C@]32CCN1CCCF`: the EC50 came to 240 nM.

In the case of `CNc1nc2cc3c(cc2s1)C[C@@H]1[C@@H]2CCCC[C@]32CCN1CC1CC1`, the EC50 turned out to be 47 nM.

Consider `Nc1nc2cc3c(cc2s1)C[C@@H]1[C@@H]2CCCC[C@]32CCN1C[C@@H]1CCCO1`, for which the EC50 worked out at 71 nM.

Consider `Nc1nc2cc3c(cc2s1)C[C@@H]1[C@@H]2CCCC[C@]32CCN1CC1CCC1`, for which the EC50 is over 1000 nM.

Another experiment deals with T1, Mu-type opioid receptor. In words: Displacement of [3H]DAMGO from human mu opioid receptor expressed in CHO cells after 60 mins by scintillation counting. The class given is cell-based.
Conditions: not given
For orientation: In a radioligand displacement assay an active substance lowers the binding of a labelled ligand.
Regarding `CCNc1nc2cc3c(cc2s1)C[C@@H]1[C@@H]2CCCC[C@]32CCN1CCCF`, the Ki came to 4 nM.

Regarding `CNc1nc2cc3c(cc2s1)C[C@@H]1[C@@H]2CCCC[C@]32CCN1CC1CC1`, the Ki was 3 nM.

The molecule `Nc1nc2cc3c(cc2s1)C[C@@H]1[C@@H]2CCCC[C@]32CCN1C[C@@H]1CCCO1` displayed a Ki of 2.4 nM.

Turning to `CNc1nc2cc3c(cc2s1)C[C@@H]1[C@@H]2CCCC[C@]32CCN1CCCF`, the affinity, expressed as Ki, was 7.4 nM. This Ki lies about 3.1-fold higher than the previous one.

`CCNc1nc2cc3c(cc2s1)C[C@@H]1[C@@H]2CCCC[C@]32CCN1CC1CC1` displayed a Ki of 4.7 nM.

For another experiment, the target named is T1, Mu-type opioid receptor. In words: Agonist activity at human mu opioid receptor expressed in CHO cells assessed as [35S]GTPgammaS binding by scintillation counting relative to control.
Conditions: not given
It counts as functional, cell-based. An outline of the steps:
(§1)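 Membranes from CHO cells stably expressing human κ (15 μg protein/tube) or μ (7.5 μg protein/tube) opioid receptor, grown in DMEM with 10% FBS at 37 °C, 5% CO2. Twelve agonist concentrations were incubated 60 min at 30 °C in 50 mM Tris-HCl, 3 mM MgCl2, 100 mM NaCl, 0.2 mM EGTA, pH 7.4, with 3 μM GDP and [35S]GTPγS. Filtration, then scintillation counting. Stimulation expressed as percent over basal; ≥3 experiments in triplicate.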
On to `Nc1nc2cc3c(cc2s1)C[C@@H]1[C@@H]2CCCC[C@]32CCN1C[C@@H]1CCCO1`, for which the Emax was 120%.

For another experiment, the target named is T2, Kappa-type opioid receptor. In words: Agonist activity at human kappa opioid receptor expressed in CHO cells assessed as [35S]GTPgammaS binding by scintillation counting. It counts as functional, cell-based.
Conditions: not given
Consider `CCNc1nc2cc3c(cc2s1)C[C@@H]1[C@@H]2CCCC[C@]32CCN1CCCF`, for which the EC50 is 89 nM.

Consider `CNc1nc2cc3c(cc2s1)C[C@@H]1[C@@H]2CCCC[C@]32CCN1CC1CC1`, for which the EC50 was 14 nM.

For the molecule `Nc1nc2cc3c(cc2s1)C[C@@H]1[C@@H]2CCCC[C@]32CCN1C[C@@H]1CCCO1`, the EC50 came to 14 nM.

The target in the next experiment is T2, Kappa-type opioid receptor. In words: Agonist activity at human kappa opioid receptor expressed in CHO cells assessed as [35S]GTPgammaS binding by scintillation counting relative to control.
Conditions: not given
It counts as functional, cell-based. An outline of the steps: as §1
Turning to `CCNc1nc2cc3c(cc2s1)C[C@@H]1[C@@H]2CCCC[C@]32CCN1CCCF`, the Emax turned out to be 150%.

Take `CNc1nc2cc3c(cc2s1)C[C@@H]1[C@@H]2CCCC[C@]32CCN1CC1CC1`: the Emax is 82%.

Consider `Nc1nc2cc3c(cc2s1)C[C@@H]1[C@@H]2CCCC[C@]32CCN1C[C@@H]1CCCO1`, for which the maximum response (Emax) is 190%.

`CNc1nc2cc3c(cc2s1)C[C@@H]1[C@@H]2CCCC[C@]32CCN1CCCF`: the Emax was found to be 170%.

Consider `CCNc1nc2cc3c(cc2s1)C[C@@H]1[C@@H]2CCCC[C@]32CCN1CC1CC1`, for which the Emax was determined as 190%.

The next experiment concerns the target Delta-type opioid receptor (Homo sapiens, UniProt P41143). In words: Displacement of [3H]Naltrindole from human delta opioid receptor expressed in CHO cells after 3 hrs by scintillation counting. It counts as cell-based.
Conditions: not given
In short, it runs like this: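 Membranes from CHO cells expressing human κ, μ or δ opioid receptor were incubated with 12 compound concentrations and a receptor-selective radioligand at 25 °C in 50 mM Tris-HCl, pH 7.5. […] Nonspecific binding was defined with 10 μM naloxone. Ki reported as mean ± SEM, three experiments in triplicate.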
Molecule `CCNc1nc2cc3c(cc2s1)C[C@@H]1[C@@H]2CCCC[C@]32CCN1CCCF` displayed a Ki of 76 nM.

`CNc1nc2cc3c(cc2s1)C[C@@H]1[C@@H]2CCCC[C@]32CCN1CC1CC1` returned a Ki of 25 nM.

For the molecule `Nc1nc2cc3c(cc2s1)C[C@@H]1[C@@H]2CCCC[C@]32CCN1C[C@@H]1CCCO1`, the Ki came out at 56 nM.

In turn, `CNc1nc2cc3c(cc2s1)C[C@@H]1[C@@H]2CCCC[C@]32CCN1CCCF` yielded a Ki of 50 nM.

As to `CCNc1nc2cc3c(cc2s1)C[C@@H]1[C@@H]2CCCC[C@]32CCN1CC1CC1`, affinity was put at a Ki of 43 nM.

The species entered for the next experiment is Homo sapiens. In words: Selectivity ratio of Ki for human mu opioid receptor to Ki for human kappa opioid receptor.
Conditions: not given
For `Nc1nc2cc3c(cc2s1)C[C@@H]1[C@@H]2CCCC[C@]32CCN1CC1CC1`, the Ratio Ki was 30.

For `Nc1nc2cc3c(cc2s1)C[C@@H]1[C@@H]2CCCC[C@]32CCN1C[C@@H]1CCCO1`, the Ratio Ki is 3.

Consider `Nc1nc2cc3c(cc2s1)C[C@@H]1[C@@H]2CCCC[C@]32CCN1CC1CCC1`, for which the Ratio Ki turned out to be 9.

Another experiment is filed under the species Homo sapiens. Nature of the experiment: Selectivity ratio of Ki for human delta opioid receptor to Ki for human kappa opioid receptor.
Conditions: not given
In the case of `Nc1nc2cc3c(cc2s1)C[C@@H]1[C@@H]2CCCC[C@]32CCN1CC1CC1`, the Ratio Ki worked out at 590.

Consider `Nc1nc2cc3c(cc2s1)C[C@@H]1[C@@H]2CCCC[C@]32CCN1C[C@@H]1CCCO1`, for which the Ratio Ki came to 67.

`Nc1nc2cc3c(cc2s1)C[C@@H]1[C@@H]2CCCC[C@]32CCN1CC1CCC1`: the Ratio Ki came to 290.
